Data set [1] concerns the target Melanin-concentrating hormone receptor 1 (Mus musculus) (UniProt Q8JZL2). The data set is described as follows: Inhibition of MCH-ADO binding to mouse brain at 30 mg/kg, po after 6 hrs. Also noted: dose 30 mg/kg. Type of data set: functional, organism-based. The procedure, abridged: (§1)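 Mouse ex vivo receptor binding after a single 30 mg/kg oral dose: MCH-ADO binding was measured at 6 h and 24 h post-dose and expressed as percent inhibition relative to vehicle controls, mean ± SEM, n = 3.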

For data set [2] the target is unchanged. The data set is described as follows: Inhibition of MCH-ADO binding to mouse brain at 30 mg/kg, po after 24 hrs. Type of data set: functional, organism-based. More on the design: dose 30 mg/kg. The procedure, abridged:
as §1

In data set [3] the target is Melanin-concentrating hormone receptor 2 (Homo sapiens) (UniProt Q969V1). The data set is described as follows: Binding affinity to human MCHR2 assessed as inhibition of MCH-mediated calcium ion influx by FLIPR assay. Format: functional.
Data set [4] concerns the target T1, Melanin-concentrating hormone receptor 1 (Homo sapiens, UniProt Q99705). Put plainly: Binding affinity to human MCHR1 by radioligand binding assay.
For another data set, the system named is Rattus norvegicus. Put plainly: AUC(0-6h) in rat at 10 mg/kg, po. Conditions: in vivo.
Data set [5] deals with Mus musculus. Put plainly: Inhibition of cumulative food intake in DIO mouse at 30 mg/kg, po after 6 hrs. Type of data set: functional. Summed up:
(§2)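 Diet-induced obese mice were fasted 24 h, then given 30 mg/kg orally 1 h before dark onset. Food was returned at dark onset, and cumulative intake was measured at 2, 6 and 24 h. Results are expressed as percent inhibition versus vehicle-treated controls.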

Data set [6] deals with Mus musculus. Put plainly: Inhibition of cumulative food intake in DIO mouse at 30 mg/kg, po after 2 hrs. Type of data set: functional. The procedure, abridged: as §2
In data set [7] the test system is Mus musculus. The data set is described as follows: Inhibition of cumulative food intake in DIO mouse at 30 mg/kg, po after 24 hrs. Format: functional. Summed up:
as §2

Data set [8] concerns the target T1, Melanin-concentrating hormone receptor 1. Put plainly: Binding affinity to human MCHR1 assessed as inhibition of MCH-mediated calcium ion influx by FLIPR assay. Type of data set: functional. The procedure, abridged: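 Functional antagonism at human MCH-R1: cells expressing hMCH-R1 were read by FLIPR for block of MCH-mediated Ca2+ influx, and the value was reported as Kb.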

T1 sequence (Q99705 whole entry): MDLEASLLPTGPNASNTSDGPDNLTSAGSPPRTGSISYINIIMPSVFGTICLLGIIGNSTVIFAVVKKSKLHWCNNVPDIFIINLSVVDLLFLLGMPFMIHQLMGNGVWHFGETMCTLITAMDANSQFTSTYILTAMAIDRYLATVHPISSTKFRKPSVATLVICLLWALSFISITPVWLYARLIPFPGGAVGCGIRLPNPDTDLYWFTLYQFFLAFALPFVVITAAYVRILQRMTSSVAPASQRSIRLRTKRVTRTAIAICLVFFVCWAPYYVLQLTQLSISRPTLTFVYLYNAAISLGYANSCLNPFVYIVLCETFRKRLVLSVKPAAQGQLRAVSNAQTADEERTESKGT
Chain of Melanin-concentrating hormone receptor 2 (Homo sapiens) (Q969V1 whole entry): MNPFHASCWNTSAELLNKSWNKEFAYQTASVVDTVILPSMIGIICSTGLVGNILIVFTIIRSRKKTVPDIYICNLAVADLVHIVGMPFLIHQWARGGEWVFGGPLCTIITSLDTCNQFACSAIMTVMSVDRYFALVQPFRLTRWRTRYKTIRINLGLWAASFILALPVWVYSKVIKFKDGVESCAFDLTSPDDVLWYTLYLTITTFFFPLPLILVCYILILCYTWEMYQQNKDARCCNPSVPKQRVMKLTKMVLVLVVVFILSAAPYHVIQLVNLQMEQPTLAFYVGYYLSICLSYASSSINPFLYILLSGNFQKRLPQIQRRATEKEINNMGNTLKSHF
Chain of Melanin-concentrating hormone receptor 1 (Mus musculus) (Q8JZL2 whole entry): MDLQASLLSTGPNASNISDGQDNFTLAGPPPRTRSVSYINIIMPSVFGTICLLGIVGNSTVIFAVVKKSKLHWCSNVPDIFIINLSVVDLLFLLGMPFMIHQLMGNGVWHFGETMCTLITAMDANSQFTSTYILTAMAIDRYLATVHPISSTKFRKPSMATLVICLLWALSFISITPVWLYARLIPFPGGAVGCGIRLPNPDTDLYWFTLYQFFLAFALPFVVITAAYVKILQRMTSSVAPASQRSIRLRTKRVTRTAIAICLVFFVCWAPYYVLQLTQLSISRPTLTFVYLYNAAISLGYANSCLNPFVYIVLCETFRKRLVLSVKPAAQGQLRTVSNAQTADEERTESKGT

Broadly, the inhibition is the share of the control response that was lost under treatment. High values mean a strong effect, low ones a weak effect. Turning to `N#Cc1ccc(F)c(-c2ccc(C(=C3CCN(CC4CC4)CC3)c3nc4cc(F)c(C(F)(F)F)cc4[nH]3)cc2)c1`, the inhibition amounted to 92% in [1] and 80% in data set [2]. The Activity in data set [3] was above 3 µM.

As a reminder, the Ki is the dissociation constant of the complex between target and ligand, obtained from inhibition or displacement. For the molecule `N#Cc1cccc(-c2ccc(C3(c4nc5cc(F)c(C(F)(F)F)cc5[nH]4)CC34CCN(CC(=O)O)CC4)cc2)c1` (configuration not stated), the Activity in data set [3] is above 3 µM. Besides, the Ki in [4] was determined as 41 nM. `NC(=O)c1cccc(-c2ccc(C(=C3CCN(CC4CC4)CC3)c3nc4cc(C(F)(F)F)c(F)cc4[nH]3)cc2)c1` yielded an inhibition constant (Ki) in [4] of 77 nM. Consider `CCN(CC)CCN1CCC2(CC1)CC2(c1ccc(-c2cccc(C#N)c2)cc1)c1nc2cc(F)c(C(F)(F)F)cc2[nH]1` (configuration not stated), for which, in data set [3], the Activity was above 3 µM. For the same molecule, the Ki in [4] worked out at 15 nM. What is called AUC is concentration integrated over time. Read a high AUC as more exposure. `CN(C)C(=O)N1CCC(=C(c2ccc(-c3cccc(C#N)c3)cc2)c2nc3cc(F)c(C(F)(F)F)cc3[nH]2)CC1` had an inhibition in data set [1] of 50%. Moreover, in the data set on Rattus norvegicus, the AUC was found to be 1290 ng·h/mL. Also, the Activity in [3] is above 3 µM. Besides, in data set [4], the Ki was found to be 37 nM. In the case of `CC(C)S(=O)(=O)N1CCC2(CC1)CC2(c1ccc(-c2cccc(C#N)c2)cc1)c1nc2cc(F)c(C(F)(F)F)cc2[nH]1` (configuration not stated), the Activity in data set [3] is above 3 µM. In addition, in data set [4], the inhibition constant Ki is 67 nM.

Consider `N#Cc1cccc(-c2ccc(C(=C3CCN(CC4CC4)CC3)c3nc4cc(F)c(F)cc4[nH]3)cc2)c1`, for which the Activity in data set [3] is above 3 µM. The molecule further came in with a Ki in data set [4] of 52 nM.

`CC(=O)N1CCC(=C(c2ccc(-c3cccc(C#N)c3)cc2)c2nc3cc(F)c(C(F)(F)F)cc3[nH]2)CC1`: the inhibition in [1] turned out to be 48%. The area under the curve (AUC) with Rattus norvegicus was determined as 5250 ng·h/mL. Also, in data set [3], the Activity was above 3 µM. This molecule returned a Ki in [4] of 31 nM.

In the case of `Fc1cc2[nH]c(C(=C3CCN(CC4CC4)CC3)c3ccc(-c4cncnc4)cc3)nc2cc1C(F)(F)F`, in data set [3], the Activity is above 3 µM. Take `N#Cc1cccc(-c2ccc(C(=C3CCN(CC(N)=O)CC3)c3nc4cc(F)c(C(F)(F)F)cc4[nH]3)cc2)c1`: the Activity in [3] was above 3 µM. Turning to `N#Cc1cncc(-c2ccc(C(=C3CCN(CC4CC4)CC3)c3nc4cc(C(F)(F)F)c(F)cc4[nH]3)cc2)c1`, the Activity in [3] was above 3 µM. The Ki in data set [4] is 10.3 nM.

In the case of `CS(=O)(=O)c1cccc(-c2ccc(C(=C3CCN(CC4CC4)CC3)c3nc4cc(F)c(C(F)(F)F)cc4[nH]3)cc2)c1`, in data set [3], the Activity was above 3 µM. For `CS(=O)(=O)N1CCC(=C(c2ccc(-c3cccc(C#N)c3)cc2)c2nc3cc(F)c(C(F)(F)F)cc3[nH]2)CC1`, the Activity in data set [3] is above 3 µM. This molecule also displayed a Ki in data set [4] of 71.4 nM. In the case of `CC(C)S(=O)(=O)N1CCC(=C(c2ccc(-c3cccc(C#N)c3)cc2)c2nc3cc(F)c(C(F)(F)F)cc3[nH]2)CC1`, the Activity in data set [3] is above 3 µM. Turning to `N#Cc1cccc(-c2ccc(C(=C3CCN(CCO)CC3)c3nc4cc(F)c(C(F)(F)F)cc4[nH]3)cc2)c1`, the Activity in data set [3] was above 3 µM. For the molecule `N#Cc1cccc(-c2ccc(C(=C3CCN(Cc4nccs4)CC3)c3nc4cc(C(F)(F)F)c(F)cc4[nH]3)cc2)c1`, in [3], the Activity was above 3 µM. For the same molecule, in [4], the affinity corresponds to a Ki of 45 nM.

As a reminder, the inhibition in vivo is the share of the control response that was lost under treatment. Read a high inhibition in vivo as a strong effect. `N#Cc1cccc(-c2ccc(C(=C3CCN(CC4CC4)CC3)c3nc4cc(C(F)(F)F)c(F)cc4[nH]3)cc2)c1`: the inhibition in vivo at 30 mg/kg with Mus musculus [5] stood at 32.6%; with Mus musculus [6], 31%; with Mus musculus [7], 18.6%. In addition, the figures for the inhibition in [1] and in [2] were 96% and 84%, respectively. In data set [3], the Activity was above 3 µM. As to `N#Cc1cccc(-c2ccc(C(=C3CCNCC3)c3nc4cc(C(F)(F)F)c(F)cc4[nH]3)cc2)c1`, the Activity in data set [3] was above 3 µM. This molecule also displayed a Ki in data set [4] of 3.6 nM. Turning to `N#Cc1ccccc1-c1ccc(C(=C2CCN(CC3CC3)CC2)c2nc3cc(C(F)(F)F)c(F)cc3[nH]2)cc1`, the Activity in [3] was above 3 µM. This molecule returned a Ki in data set [4] of 464 nM. For the molecule `N#Cc1c[nH]c(=O)c(-c2ccc(C(=C3CCN(CC4CC4)CC3)c3nc4cc(C(F)(F)F)c(F)cc4[nH]3)cc2)c1`, the Ki in [4] came to 99 nM. Consider `NC(=O)c1cccc(-c2ccc(C(=C3CCN(CC4CC4)CC3)c3nc4cc(F)c(C(F)(F)F)cc4[nH]3)cc2)c1`, for which, in data set [3], the Activity was above 3 µM. As for `Cn1cccc1C(=O)N1CCC(=C(c2ccc(-c3cccc(C#N)c3)cc2)c2nc3cc(F)c(C(F)(F)F)cc3[nH]2)CC1`, in [3], the Activity was above 3 µM.

In data set [4], `Cn1cccc1C(=O)N1CCC(=C(c2ccc(-c3cccc(C#N)c3)cc2)c2nc3cc(C(F)(F)F)c(F)cc3[nH]2)CC1` yielded a Ki of 10.1 nM. As to `N#Cc1cccc(-c2ccc(C(=C3CCN(CC4CC4)CC3)c3nc4cc(C#N)ccc4[nH]3)cc2)c1`, the Activity in [3] is above 3 µM.

Regarding `CCN(CC)C(=O)N1CCC(=C(c2ccc(-c3cccc(C#N)c3)cc2)c2nc3cc(F)c(C(F)(F)F)cc3[nH]2)CC1`, in data set [3], the Activity was above 3 µM. This molecule also came in with an inhibitory constant (Ki) in [4] of 22 nM.

`N#Cc1cccc(-c2ccc(C(=C3CCN(CCO)CC3)c3nc4cc(C(F)(F)F)c(F)cc4[nH]3)cc2)c1` gave a Ki in data set [4] of 7.2 nM. With `N#Cc1cccc(-c2ccc(C(=C3CCN(C(=O)c4cccs4)CC3)c3nc4cc(C(F)(F)F)c(F)cc4[nH]3)cc2)c1`, in data set [3], the Activity is above 3 µM. In turn, `N#Cc1cccc(-c2ccc(C3(c4nc5cc(C(F)(F)F)c(F)cc5[nH]4)CC34CCN(CC3CC3)CC4)cc2)c1` (configuration not stated) showed an inhibition in data set [1] of 74%. In addition, the Activity in [3] was above 3 µM. In the case of `N#CCc1cccc(-c2ccc(C(=C3CCN(CC4CC4)CC3)c3nc4cc(C(F)(F)F)c(F)cc4[nH]3)cc2)c1`, in [3], the Activity is above 3 µM. This molecule also had an inhibition constant Ki in data set [4] of 26 nM. As to `N#Cc1cccc(-c2ccc(C(=C3CCN(CC4CC4)CC3)c3nc4cc(Cl)cc(Cl)c4[nH]3)cc2)c1`, the Activity in [3] is above 3 µM. The same molecule gave an inhibitory constant (Ki) in data set [4] of 87 nM. As for `N#Cc1cccc(-c2ccc(C3(c4nc5cc(C(F)(F)F)c(F)cc5[nH]4)CC34CCNCC4)cc2)c1` (configuration not stated), the Activity in [3] is above 3 µM. On to `N#Cc1cnc(O)c(-c2ccc(C(=C3CCN(CC4CC4)CC3)c3nc4cc(F)c(C(F)(F)F)cc4[nH]3)cc2)c1`, for which the Activity in data set [3] was above 3 µM. Turning to `CN(C)S(=O)(=O)N1CCC(=C(c2ccc(-c3cccc(C#N)c3)cc2)c2nc3cc(F)c(C(F)(F)F)cc3[nH]2)CC1`, the Activity in data set [3] is above 3 µM. This molecule came in with a Ki in [4] of 64 nM. As for `N#Cc1cccc(-c2ccc(C3(c4nc5cc(C(F)(F)F)c(F)cc5[nH]4)CC34CCN(Cc3ccccc3)CC4)cc2)c1` (configuration not stated), the Activity in data set [3] is above 3 µM. In the data set on Rattus norvegicus, `N#Cc1ccc(F)c(-c2ccc(C(=C3CCN(CC4CC4)CC3)c3nc4cc(C(F)(F)F)c(F)cc4[nH]3)cc2)c1` came in with an AUC of 3000 ng·h/mL. In addition, in data set [4], the Ki was 3.9 nM. `CCN(CC)C(=O)N1CCC2(CC1)CC2(c1ccc(-c2cccc(C#N)c2)cc1)c1nc2cc(F)c(C(F)(F)F)cc2[nH]1` (configuration not stated): the Activity in data set [3] was above 3 µM. Further, the Ki in data set [4] turned out to be 221 nM. On to `N#Cc1cccc(-c2ccc(C3(c4nc5cc(C(F)(F)F)c(F)cc5[nH]4)CC34CCN(C(=O)N3CCCC3)CC4)cc2)c1` (configuration not stated), for which the Activity in data set [3] is above 3 µM.

On to `N#Cc1cccc(-c2ccc(C(=C3CCN(CC(N)=O)CC3)c3nc4cc(C(F)(F)F)c(F)cc4[nH]3)cc2)c1`, for which the affinity in [4], expressed as Ki, was 15.5 nM. Turning to `Oc1ccc(-c2ccc(C(=C3CCN(CC4CC4)CC3)c3nc4cc(F)c(C(F)(F)F)cc4[nH]3)cc2)cn1`, the Activity in data set [3] was above 3 µM. Further, in [4], the inhibition constant Ki is 174 nM. As to `N#Cc1cccc(-c2ccc(C(=C3CCN(CC4CC4)CC3)c3nc4cc(Cl)c(Cl)cc4[nH]3)cc2)c1`, the Kb in data set [8] stood at 70 nM. Moreover, the inhibition in vivo at 30 mg/kg was 41.8% with Mus musculus [5], 37.4% in the data set on Mus musculus [6] and 26.8% in the data set with Mus musculus [7]. The results for the inhibition in data set [1] and in data set [2] were 68% and 54%, respectively. The molecule further came in with an AUC with Rattus norvegicus of 6640 ng·h/mL. Moreover, the Activity in data set [3] was above 3 µM. The same molecule registered a Ki in data set [4] of 15 nM. For `CN(C)C(=O)N1CCC2(CC1)CC2(c1ccc(-c2cccc(C#N)c2)cc1)c1nc2cc(F)c(C(F)(F)F)cc2[nH]1` (configuration not stated), the Activity in data set [3] is above 3 µM. The Ki in data set [4] amounted to 32 nM. Consider `N#Cc1cccc(-c2ccc(C(=C3CCN(C(=O)C4CC4)CC3)c3nc4cc(C(F)(F)F)c(F)cc4[nH]3)cc2)c1`, for which the Activity in [3] is above 3 µM. For the same molecule, the inhibition constant Ki in data set [4] was found to be 31 nM.

Values taken from ChEMBL document CHEMBL1138940, “Design and synthesis of orally efficacious benzimidazoles as melanin-concentrating hormone receptor 1 antagonists” (Bioorg Med Chem Lett, 2006).
